Laboratory results taken from ChEMBL document CHEMBL1145590, “Discovery and initial SAR of arylsulfonylpiperazine inhibitors of 11beta-hydroxysteroid dehydrogenase type 1 (11beta-HSD1)” (Bioorg Med Chem Lett, 2008).

What was measured:
[1] = target: T1, 11-beta-hydroxysteroid dehydrogenase 1 (Homo sapiens, UniProt P28845)
[2] = target: T1, 11-beta-hydroxysteroid dehydrogenase 1; remark: listed apart in the source
[3] = target: 11-beta-hydroxysteroid dehydrogenase 1 (Mus musculus, UniProt P50172); experiment: Inhibition of mouse recombinant 11beta-HSD1 assessed as conversion of [3H]cortisone to [3H]cortisol by SPA assay
11-beta-hydroxysteroid dehydrogenase 1 (Mus musculus, UniProt P50172), sequence (P50172 whole entry): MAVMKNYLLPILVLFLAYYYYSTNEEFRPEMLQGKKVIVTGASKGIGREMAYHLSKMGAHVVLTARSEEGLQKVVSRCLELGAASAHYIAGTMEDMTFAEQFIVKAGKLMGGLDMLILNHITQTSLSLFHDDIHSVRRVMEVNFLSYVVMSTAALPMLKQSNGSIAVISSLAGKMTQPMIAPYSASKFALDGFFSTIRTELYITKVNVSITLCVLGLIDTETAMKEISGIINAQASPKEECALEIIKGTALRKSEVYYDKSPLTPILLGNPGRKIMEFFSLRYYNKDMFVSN

[4] = Oral bioavailability in rat; assay type: ADME, organism-based; details: in vivo
[5] = Metabolic stability in human liver microsomes after 10 mins; assay type: ADME, Microsome; details: read-out: Stability
Outline: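 Test compound incubated with human liver microsomes. Percent parent remaining measured at 10 min.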

[6] = Clearance in rat; assay type: ADME, organism-based; details: in vivo
[7] = target: T2, 11-beta-hydroxysteroid dehydrogenase type 2 (Homo sapiens, UniProt P80365); experiment: Inhibition of 11beta-HSD2
T2 sequence (P80365 whole entry): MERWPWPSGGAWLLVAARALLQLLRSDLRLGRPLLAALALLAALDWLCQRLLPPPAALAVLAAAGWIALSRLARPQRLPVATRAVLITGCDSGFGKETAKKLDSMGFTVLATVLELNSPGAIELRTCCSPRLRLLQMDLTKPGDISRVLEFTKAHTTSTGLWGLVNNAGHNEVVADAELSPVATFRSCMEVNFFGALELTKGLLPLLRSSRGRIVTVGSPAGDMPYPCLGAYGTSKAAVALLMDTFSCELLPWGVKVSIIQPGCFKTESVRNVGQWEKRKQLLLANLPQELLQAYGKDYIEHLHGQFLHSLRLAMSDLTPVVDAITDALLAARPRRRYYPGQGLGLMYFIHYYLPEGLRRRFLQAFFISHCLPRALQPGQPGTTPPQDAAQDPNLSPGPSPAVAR

T1 sequence (P28845 whole entry): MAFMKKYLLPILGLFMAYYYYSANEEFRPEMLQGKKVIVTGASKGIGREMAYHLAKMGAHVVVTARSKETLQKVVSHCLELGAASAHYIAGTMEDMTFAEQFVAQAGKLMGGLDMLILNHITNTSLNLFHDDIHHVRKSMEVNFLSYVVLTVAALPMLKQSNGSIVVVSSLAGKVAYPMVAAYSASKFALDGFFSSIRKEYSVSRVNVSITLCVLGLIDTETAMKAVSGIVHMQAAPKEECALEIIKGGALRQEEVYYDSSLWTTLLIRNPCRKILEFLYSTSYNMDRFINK

Compound	IC50 [1] [nM]	IC50 [2] [nM]	IC50 [3] [nM]	bioavailability [4] [%]	remaining at 10 min [5] [%]	clearance [6] [mL/min/kg]	IC50 [7] [nM]
FC(F)(F)c1cccnc1N1CCN(Cc2ccccc2)CC1	1930	550	> 1000				
CC(C)(C)c1ccc(S(=O)(=O)N2CCN(c3ccc([N+](=O)[O-])cc3)CC2)cc1	247	10	161	7	90	16.7	
Cc1ccc(S(=O)(=O)N2CCN(c3ncccc3C(F)(F)F)CC2)cc1	461	16	32				> 10000
CCc1ccc(S(=O)(=O)N2CCN(c3ncccc3C(F)(F)F)CC2)cc1	510	18	53				
O=S(=O)(c1ccc2ccccc2c1)N1CCN(c2ncccc2C(F)(F)F)CC1			11				
O=[N+]([O-])c1ccc(S(=O)(=O)N2CCN(c3ncccc3C(F)(F)F)CC2)cc1	922	37	311				
O=S(=O)(c1cccc(C(F)(F)F)c1)N1CCN(c2ncccc2C(F)(F)F)CC1	> 1000	64	53				
CC(C)(C)c1ccc(S(=O)(=O)N2CCN(c3ncccc3C(F)(F)F)CC2)cc1					61		
C[C@H]1CN(c2ncccc2C(F)(F)F)CCN1S(=O)(=O)c1ccc(C(C)(C)C)cc1	569	9	17				
O=C(c1ccccc1)N1CCN(c2ncccc2C(F)(F)F)CC1	> 1000	262	> 1000				
CCC1CN(c2ncccc2C(F)(F)F)CCN1S(=O)(=O)c1ccc(C(C)(C)C)cc1 (stereo not given)	> 1000	17	6				
CC1CN(c2ncccc2C(F)(F)F)CCN1S(=O)(=O)c1ccc(C(C)(C)C)cc1 (stereo not given)	632	9	4				
O=S(=O)(c1ccccc1)N1CCN(c2ncccc2C(F)(F)F)CC1	724	45	122				
O=S(=O)(c1cccc2ccccc12)N1CCN(c2ncccc2C(F)(F)F)CC1	329	13	80				
Cc1ccc(S(=O)(=O)N2CCN(c3ccccn3)CC2)cc1	> 1000	> 1000	> 1000				
Cc1ccc(S(=O)(=O)N2CCN(c3ncccc3C)CC2)cc1	> 1000	152	240				
Cc1ccc(S(=O)(=O)N2CCN(c3ncccc3Cl)CC2)cc1	> 1000	117	146				
Cc1ccc(S(=O)(=O)N2CCN(c3ncccc3C#N)CC2)cc1	> 1000	628					
CC(C)(C)c1ccc(S(=O)(=O)N2CCN(c3ccccc3F)CC2)cc1	> 1000	106	98				
COc1ccc(S(=O)(=O)N2CCN(c3ncccc3C(F)(F)F)CC2)cc1	456	19	32				
N#Cc1ccc(S(=O)(=O)N2CCN(c3ncccc3C(F)(F)F)CC2)cc1	978	50	546				
C[C@@H]1CN(c2ncccc2C(F)(F)F)CCN1S(=O)(=O)c1ccc(C(C)(C)C)cc1	762	11	4				
